These results are taken from the RNAGym collection of RNA variant scans (doi:10.1126/science.aae0568).

Variants at the floor of the assay were thinned out. Bounds are passed on as bounds.

The chains are these.
B1: tRNA (parent)
chain: GUUCCGUUGGCGUAAUGGUAACGCGUCUCCCUCCUAAGGAGAAGACUGCGGGUUCGAGUCCCGUACGGAACG

In this data set the parent is B1. Briefly: yeast fitness relative to wild type (ratio to wild type); higher = fitter; tRNA-Arg(CCU), competitive growth, 37 C, YPD. The essentials:
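The tRNA-Arg(CCU) gene variants were made by chemical synthesis with a 3% per-site mutation rate at 69 sites and inserted at the native genomic locus of Saccharomyces cerevisiae. After pooling, the strains were competed in YPD at 37°C for 24 hours in six parallel replicates. Gene amplicons from the start population and each end population were read by 100-nucleotide paired-end sequencing, and Darwinian fitness relative to wild type was taken from genotype frequency changes. Genotypes needed ≥ 100 starting reads, and estimates < 0.5 were set to 0.5.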
With GUUCCGUUGGCGUAAUGGUUACGCGUCCCCCUCCUAAGGUGAAGACUGCGGGUUCGAGUCCCGUACGGAUCG [A20U U28C A40U A70U], the yeast fitness is at most 0.5.
As for GUUCCGUUGGCGUAAUGGUUACGCGUCUCCCUCCCAAGGAGAAGACUGCGGGUUCGGGUCCCGUACGGAACG [A20U U35C A57G], the yeast fitness was determined as 0.546.
Then GUUCCGUUGGCGUAAUGGUUACGCGUCUCCCUCCUAAGGAGAAGACGGCGGGUUCGAGUCCGGUACGAAACG [A20U U47G C62G G68A], with at most 0.5.
As to GUUCCGUUGGCGUAAUGGUUACGCGUCUCCCUCCUAAGGAGAAGACAGCGGGUUCGAGUCCCGUACGGUACG [A20U U47A A69U], the yeast fitness is 0.619.
Turning to GUUCCGUUGGCGUAAUGGUACCGCGUCUCCCUCCUAAGGAGAAGCCUGUGGGUUCGAGUCCCGUACAGAACG [A21C A45C C49U G67A], the yeast fitness was at most 0.5.
With GUUCCGUUGGCGUAAUGGUUACGCGUCUCCCUCCUAAGGAGAAGACCGCGGGUUCGAGUGCCGUUCGGAGCG [A20U U47C C60G A65U A70G] the figure was 0.573.
Regarding GUUCCGUUGGCGUAAUGGUUACGCGUCUCCCUCCUAAGGAGAAGACUACGGGUUCGAGUCCGGUACGGAACG [A20U G48A C62G], the yeast fitness came out at 0.602.
Then GUUCCGUUGGCGUAAUGGUUACGCGCCUCCCUCCUAAGGAGAAGAUUGCGAGUUCGAGUCCCGUACGGAACG [A20U U26C C46U G51A], with at most 0.5.
In the case of GUUCCGUUGGCGUAAUGGUUACGCGUCUCCCACCUAAGGAGAAGACUGCGGGUUCGAGUCCCGUACGGAACG [A20U U32A], the yeast fitness is 0.78.
With GUUCCGUUGGCGUAAUGGUUACGCGUCUCCCCCCUAAGGAGAAGACUGCGGGUUCGAGUCCCGUACGGAACG [A20U U32C] the figure was 0.882; with GUUCCGUUGGCGUAAUGGUUACGCGUCGCCCUUCGAAGGAGAAGACUGCGGGUUCGAGUACCGUACGGAACG [A20U U28G C33U U35G C60A], at most 0.5; with GUUCCGUUGGCGUAAUGGUACCGCGUCUCCCUCCUAAGGAGAAGUCUGCGGGUUCGAGUCCCGUACGGAACG [A21C A45U], 0.631.
Then GUUCCGUUGGCGUAAUGGUUACGCGCCUCCCUCCUAAGGAGAAGACCGCGGGUUCGAGUCCCGUACGGAGCG [A20U U26C U47C A70G], with 0.603; and GUUCCGUUGGCGUAAUGGUACCGCGUCUCCCUCCUAGGGAGAAGACUGAGGGUUCGAGUCCCGUACGGAACG [A21C A37G C49A], with at most 0.5; and GUUCCGUUGGCGUAAUGGUUACGCGUCUCCCUCCUAAGGAGAAGACUGCGGGUUCAAGUCCCGUACGGAACG [A20U G56A], with 0.922.
Then GUUCCGUUGGCGUAAUGGUACCGCGUCUCCCUCCUCAGGAGAAGACUGCGGGUUCGAGUCCCGUACGGAACG [A21C A36C], with 0.697.
Regarding GUUCCGUUGGCGUAAUGGUACCGCGUCUCCCUCCUAAGGAGACGACUGCGGGUUCGCGUCCCGUACGGAACG [A21C A43C A57C], the yeast fitness was at most 0.5.
Then GUUCCGUUGGCGUAAUGGUUACGCGUCUCCCUCCUAAGGAGAAGACAGCGGGUUCGAGUCCCGUACGGAGCG [A20U U47A A70G], with 0.62; and GUUCCGUUGGCGUAAUGGUACCGCGUCUCCCUCCUACGGAGAAGACUGCGGGUUGGAAUCCCGUACGGAACG [A21C A37C C55G G58A], with at most 0.5.
For GUUCCGUUGGCGUAAUGGUUACGCGUCUCCCUCCUAAGGAGAAGACUACGGGUUCGAGUCACGUCCGGAACG [A20U G48A C61A A65C], the yeast fitness is at most 0.5.
As for GUUCCGUUGGCGUAAUGGUACCGCGUCUCCCUCCUAAGGAGGAGACUGCGGGUGCGAGUCCCGUACGGAACG [A21C A42G U54G], the yeast fitness came out at 0.555.
GUUCCGUUGGCGUAAUGGUUACGCGUCUCCCUCCUAAGGAGAAGACUCCGGGUUCGAGUCGCGUAUGGAACG [A20U G48C C61G C66U]: the yeast fitness worked out at 0.505.
Then GUUCCGUUGGCGUAAUGGUUACGCGCCUCACUCCUAAGGAGAAGACUGCGGGUUCGAGUCCCGUACGGAACG [A20U U26C C30A], with at most 0.5; and GUUCCGUUGGCGUAAUGGUUACGCGUCUCCCUCCUAAGGAGAACACUGCGGGUUAGAGUCCCGUACGGAACG [A20U G44C C55A], with at most 0.5; and GUUCCGUUGGCGUAAUGGUACCGCGUCUCCCUCCUAAGGAGAAGUCUGCGGAUUCGAGUCCAGUACGGAACG [A21C A45U G52A C62A], with at most 0.5.
Consider GUUCCGUUGGCGUAAUGGUACCGCGUCUCCCUCCUAAGGAGAAGACUGCGGGUUCGAGUCCCGUACGGAACG [A21C], for which the yeast fitness is 0.973.
With GUUCCGUUGGCGUAAUGGUUACGCGUCUCCCUCCUAAGGAGAAGACUGCGGGUUCGAGUCCCGCACGGCACG [A20U U64C A69C] the figure was 0.657; with GUUCCGUUGGCGUAAUGGUACCGCGUCUCCCUCCUAAGGAGAAGUCUGCGGAUUCGAGUCCCGUACGGAACG [A21C A45U G52A], 0.503; with GUUCCGUUGGCGUAAUGGUACCGCGUCUCCCUCCUUAGGAGAAGACUGCGGGUUUGAGUCCCGUACGGAACG [A21C A36U C55U], 0.626.
Turning to GUUCCGUUGGCGUAAUGGUUACGCGUCUCCCUCCUAAGGAGAAGACUGCAGGUUCGAGCCCCGUACCGAACG [A20U G50A U59C G67C], the yeast fitness is at most 0.5.
Then GUUCCGUUGGCGUAAUGGUUACGCGUCUCCCUCCUAAGGAGAAGACUGCGAGUUCGAGUCCCGUACGGAACG [A20U G51A], with 0.811; and GUUCCGUUGGCGUAAUGGUACCGCGUCUCCCUCCUAUGGAGAAGACUGCGAGUUCGAGUCCCGUACGGAACG [A21C A37U G51A], with at most 0.5.
With GUUCCGUUGGCGUAAUGGUUACGCGUCUCCCUCCUAAGGAGAAGACUGCAGGUUCGAGUCCCGUUCGGAACG [A20U G50A A65U] the figure was at most 0.5; with GUUCCGUUGGCGUAAUGGUUACGCGUCUCCCUCCAAAGGAGAACACUGCGGGUUCGAGUCCCGUACGGAACG [A20U U35A G44C], at most 0.5; with GUUCCGUUGGCGUAAUGGUACCGCGUCUCCCUCCUUAGGAGAAGAGUGCGGGUUCGAGUCCAGUACGGCACG [A21C A36U C46G C62A A69C], at most 0.5.
Then GUUCCGUUGGCGUAAUGGUUACGCGACUCCCUCCUAAGGAGAGGACUGCGGGUUCGAGUCCCGUACGGAACG [A20U U26A A43G], with at most 0.5; and GUUCCGUUGGCGUAAUGGUUACGCGUCUCCCUCCUAAGGAGAAGACUGCGGGUUCGAGUCCCGCACGGAACG [A20U U64C], with 0.902.
